One series concerns NCI/ADR-RES. In words: Growth inhibition of human MCF7/ADR cells after 48 hrs by SRB assay. It counts as functional, cell-based. The essentials: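 Doxorubicin-selected MCF-7/ADR cells maintained under doxorubicin, grown in RPMI 1640 with glutamine and 10% fetal calf serum, 37 °C, 5% CO2. Log-phase cells plated, attached 24 h, exposed to varying compound concentrations for 48 h; ethanol vehicle controls. Survival by SRB absorbance versus control; triplicate readings averaged for IC50.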
A general note: The SRB assay estimates cell density from bound dye.

The next series relates to MCF7. In words: Growth inhibition of human MCF7 cells after 48 hrs by SRB assay. It counts as functional, cell-based. The conditions noted are these: MCF7, 48 h. The gist of the method: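 MCF-7 cells in RPMI 1640 with glutamine and 10% fetal calf serum, 37 °C, 5% CO2. Log-phase cells plated, attached 24 h, then exposed to varying compound concentrations for 48 h; ethanol vehicle controls. Survival by SRB, absorbance 540 nm versus control; each dilution in triplicate, IC50 from mean of triplicates.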

A further series addresses ABCB1 (P-glycoprotein) (Homo sapiens, UniProt P08183). The series is described as follows: Displacement of [3H]-azidopine from ABCB1 in human KBV1 cell membranes at IC50 incubated for 20 mins in dark followed by irradiation of UV-light measured after 20 mins by SDS-PAGE based autoradiography relative to control. The following applies: probe [3H]-azidopine. In general terms: In a radioligand displacement assay an active substance lowers the binding of a labelled ligand.

Series [1] addresses ATP-dependent translocase ABCB1 (Homo sapiens, UniProt P08183). In words: Inhibition of ABCB1 in human MCF7/ADR cells assessed as potentiation of vinblastine-induced cytotoxicity at IC10 after 7 days by SRB assay relative to vinblastine alone. It counts as cell-based. The following applies: 168 h. The essentials:
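Doxorubicin-maintained MCF-7/ADR cells given vinblastine (0-100 nM, continuous 7 days per results text; methods state 0-15 nM for 48 h) alone or with modulator at its IC10. Survival by SRB versus ethanol vehicle control; vinblastine IC50 with modulator compared to vinblastine alone; triplicates averaged.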

pIC50: −log10 of the molar value.

As usually defined, the pIC50 is −log10 of the IC50, conventionally taken in molar units. The term inhibition denotes the drop in the measured response relative to a control, in per cent. A lower inhibition goes with a response near the control.

Sequence of ATP-dependent translocase ABCB1 (P08183 whole entry): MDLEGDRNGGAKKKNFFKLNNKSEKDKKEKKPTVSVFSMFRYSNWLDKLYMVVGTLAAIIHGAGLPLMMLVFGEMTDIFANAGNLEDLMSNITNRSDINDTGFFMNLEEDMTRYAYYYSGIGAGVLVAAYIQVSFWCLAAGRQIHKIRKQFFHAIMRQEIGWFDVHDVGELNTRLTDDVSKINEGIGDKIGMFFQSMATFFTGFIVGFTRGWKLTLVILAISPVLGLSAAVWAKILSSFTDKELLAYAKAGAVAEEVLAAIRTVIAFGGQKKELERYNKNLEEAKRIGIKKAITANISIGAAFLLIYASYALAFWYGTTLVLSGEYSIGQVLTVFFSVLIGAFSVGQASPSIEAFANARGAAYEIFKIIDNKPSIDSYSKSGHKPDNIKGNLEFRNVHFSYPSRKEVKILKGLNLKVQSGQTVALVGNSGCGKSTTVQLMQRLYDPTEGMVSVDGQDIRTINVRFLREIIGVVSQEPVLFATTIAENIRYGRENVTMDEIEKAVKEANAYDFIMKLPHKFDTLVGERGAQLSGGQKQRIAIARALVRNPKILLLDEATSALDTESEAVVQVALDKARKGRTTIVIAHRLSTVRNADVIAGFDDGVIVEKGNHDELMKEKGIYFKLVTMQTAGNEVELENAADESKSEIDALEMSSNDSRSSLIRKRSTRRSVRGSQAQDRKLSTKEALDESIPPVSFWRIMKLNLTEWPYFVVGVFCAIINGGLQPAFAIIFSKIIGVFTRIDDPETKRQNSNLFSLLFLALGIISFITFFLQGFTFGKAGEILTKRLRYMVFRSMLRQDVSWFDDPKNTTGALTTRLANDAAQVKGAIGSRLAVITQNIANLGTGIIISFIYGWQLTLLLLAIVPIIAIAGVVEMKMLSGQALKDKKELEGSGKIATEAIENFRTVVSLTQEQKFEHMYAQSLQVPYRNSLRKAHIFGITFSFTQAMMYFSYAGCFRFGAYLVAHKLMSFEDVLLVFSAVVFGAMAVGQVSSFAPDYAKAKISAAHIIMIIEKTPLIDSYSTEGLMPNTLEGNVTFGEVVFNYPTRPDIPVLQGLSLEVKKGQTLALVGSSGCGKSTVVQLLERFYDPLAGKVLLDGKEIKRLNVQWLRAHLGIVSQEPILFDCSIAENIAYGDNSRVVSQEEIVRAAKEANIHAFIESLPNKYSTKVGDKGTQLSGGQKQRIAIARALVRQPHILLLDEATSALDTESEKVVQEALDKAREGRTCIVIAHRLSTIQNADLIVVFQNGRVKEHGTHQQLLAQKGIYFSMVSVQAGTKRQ
Sequence of ABCB1 (P-glycoprotein) (P08183 whole entry): as above

As to `COc1cccc2c1C(=O)c1c(O)c3c(c(O)c1C2=O)C[C@@](O)(C(C)=O)C[C@@H]3O[C@H]1C[C@H](N)[C@H](O)[C@H](C)O1` [DAUNORUBICIN], in the series with NCI/ADR-RES, the pIC50 was 5.15.
Take `Cc1cc(C)c2c(c1)c(=O)c1ccccc1n2CCCCN1CCN(C)CC1`: the pIC50 is 4.84 with MCF7 and 4.79 in the series with NCI/ADR-RES. On ABCB1 (P-glycoprotein), the inhibition at 20 min came to 43%.
As for `CC[C@]1(O)C[C@@H]2CN(CCc3c([nH]c4ccccc34)[C@@](C(=O)OC)(c3cc4c(cc3OC)N(C)[C@H]3[C@@](O)(C(=O)OC)[C@H](OC(C)=O)[C@]5(CC)C=CCN6CC[C@]43[C@@H]65)C2)C1` [VINBLASTINE], the values for the pIC50 in the series with MCF7 and in the series with NCI/ADR-RES were 8.49 to 8.52 and 7.16 to 7.97, respectively.
Regarding `Cc1cc(C)c2c(c1)c(=O)c1ccccc1n2CCCN1CCN(CCO)CC1`, the “fold change (FC)” value in series [1] is given as 16.74. Also, the pIC50 with MCF7 is 4.92; with NCI/ADR-RES, 4.82. Moreover, the inhibition at 20 min on ABCB1 (P-glycoprotein) was 52%.
For `Cc1cc(C)c2c(c1)c(=O)c1ccccc1n2CCCN1CCN(C)CC1`, the “fold change (FC)” value in series [1] was 4.75. Besides, the pIC50 was 4.30 in the series with MCF7 and 4.27 in the series with NCI/ADR-RES. In addition, at ABCB1 (P-glycoprotein), the inhibition at 20 min was 46%.
Take `Cc1cc(C)c2c(c1)c(=O)c1ccccc1n2CCCCN(CCO)CCO`: the “inhibition (INH)” value in series [1] is given as “Active”. Also, the figures for the pIC50 in the series with MCF7 and with NCI/ADR-RES were 5.40 and 5.28, respectively. At ABCB1 (P-glycoprotein), this compound showed an inhibition at 20 min of 55%.
Turning to `Cc1cc(C)c2c(c1)c(=O)c1ccccc1n2CCCN(CCO)CCO`, in series [1], the “fold change (FC)” value was found to be 9.7. Moreover, the values for the pIC50 in the series with MCF7 and in the series with NCI/ADR-RES were 4.72 and 4.64, respectively. The inhibition at 20 min on ABCB1 (P-glycoprotein) came to 40%.
For `Cc1cc(C)c2[nH]c3ccccc3c(=O)c2c1` the same measures were 1.4, 4.10, 4.09 and 33%.
Turning to `Cc1cc(C)c2c(c1)c(=O)c1ccccc1n2CCCCCl`, the inhibition at 20 min on ABCB1 (P-glycoprotein) is 36%.
As for `Cc1cc(C)c2c(c1)c(=O)c1ccccc1n2CCCCl`, the inhibition at 20 min at ABCB1 (P-glycoprotein) is 28%.
For the compound `Cc1cc(C)c2c(c1)c(=O)c1ccccc1n2CCCCN1CCN(CCO)CC1`, the “inhibition (INH)” value in series [1] is on record as “Active”. In addition, the pIC50 is 5.70 with MCF7 and 5.59 with NCI/ADR-RES. Besides, the inhibition at 20 min on ABCB1 (P-glycoprotein) was 58%.
Turning to `CCN(CC)CCCn1c2ccccc2c(=O)c2cc(C)cc(C)c21`, in series [1], the “fold change (FC)” value came to 10.48. In addition, the pIC50 is 4.54 in the series with MCF7 and 4.47 in the series on NCI/ADR-RES. The same compound came in with an inhibition at 20 min at ABCB1 (P-glycoprotein) of 36%.
Regarding `Cc1cc(C)c2c(c1)c(=O)c1ccccc1n2CCCCN1CCCCC1`, the negative logarithm of the IC50 (pIC50) is 4.52 in the series on MCF7 and 4.44 in the series on NCI/ADR-RES. For the same compound, the inhibition at 20 min on ABCB1 (P-glycoprotein) came out at 42%.
Consider `Cc1cc(C)c2c(c1)c(=O)c1ccccc1n2CCCN1CCCCC1`, for which the “fold change (FC)” value in series [1] is 7.17. Besides, the pIC50 with MCF7 is 4.24; in the series on NCI/ADR-RES it was 4.21. In addition, the inhibition at 20 min at ABCB1 (P-glycoprotein) stood at 34%.
In the case of `COc1ccc(CCN(C)CCCC(C#N)(c2ccc(OC)c(OC)c2)C(C)C)cc1OC` (stereo unspecified) [VERAPAMIL], the inhibition at 20 min at ABCB1 (P-glycoprotein) turned out to be 61%.
`Cc1cc(C)c2c(c1)c(=O)c1ccccc1n2CCCN1CCOCC1`: the “fold change (FC)” value in series [1] came out at 6.4. The pIC50 is 4.23 with MCF7 and 4.19 in the series with NCI/ADR-RES. The compound further registered an inhibition at 20 min at ABCB1 (P-glycoprotein) of 26%.
As to `Cc1cc(C)c2c(c1)c(=O)c1ccccc1n2CCCCN1CCOCC1`, the “inhibition (INH)” value in series [1] is “Active”. Besides, the negative logarithm of the IC50 (pIC50) was 4.70 in the series with MCF7 and 4.66 in the series on NCI/ADR-RES. Besides, the inhibition at 20 min on ABCB1 (P-glycoprotein) worked out at 36%.
For `CCN(CC)CCCCn1c2ccccc2c(=O)c2cc(C)cc(C)c21` the same measures were “Active”, 5.08, 5.04 and 54%.

The record behind these values is ChEMBL document CHEMBL4014272, “Design, synthesis, biological evaluation, molecular docking and QSAR studies of 2,4-dimethylacridones as anticancer agents” (Eur J Med Chem, 2017).
